Experimental data taken from publication PMC7216793 (Molecular pharmaceutics, 2020).

Key:
[1] = test system: ASM; conditions: cited from earlier work
[2] = mass spectrometry analysis of pH dependent ratio of closed and open MIDD0301; assay type: physicochemical
Procedure, shortened: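 Closed form at 50 μM in water was brought to pH 1 with 0.1 M HCl. It was then stepped up to pH 9 with 10% ammonium hydroxide, taking an aliquot at each pH. Aliquots stood 24 h at rt, then final pH was measured. Each was infused directly into the MS without LC or added solvent. Closed:open ratio came from peak heights at 414 and 432 m/z.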

[3] = shake flask solubility at different pH, UV at 270 nm; assay type: physicochemical; conditions: 24 h shake flask
Procedure, shortened: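 2 mg closed form in 200 μL buffered water was shaken 24 h in a closed vial. It was centrifuged 5 min at 16000 × g and supernatant pH was measured. Three 10 μL aliquots were diluted into 50:50 methanol/25 mM phosphate pH 10 and read at 270 nm. Concentration came from a calibration curve in the same diluent. Three independent measurements per pH.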

[4] = oral dosages of 1000 mg/kg; cited from earlier work
[5] = logD oct/wat at different pH; assay type: physicochemical; conditions: 1-octanol/buffered water, 24 h
Procedure, shortened: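 Shake-flask partition of the closed form. 200 μL of 2.5 mM in 1-octanol was added to 300 μL water-saturated octanol and 500 μL octanol-saturated buffer (pH 1–9). Vials were shaken overnight and left 1 h to separate. Aliquots of each layer were diluted in octanol or buffer and read at 270 nm (isosbestic). Concentrations came from per-phase calibration curves. Run in triplicate.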

[6] = kinetics of ring opening and closing by 1H-NMR; assay type: physicochemical; conditions: 0.1 N DCl in 50:50 D2O:d6-DMSO
[7] = spectrophotometric pH transition; assay type: physicochemical; conditions: absorbance difference at 252 and 292 nm vs pH
Procedure, shortened: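 Closed or open form at 50 μM (1% DMSO), in buffers adjusted to 0.1 M ionic strength with KCl: 50 mM phosphoric acid pH 1–2, 50 mM acetate pH 3–5, 50 mM phosphate pH 6–8, 12.5 mM borate pH 9. After 24 h at rt, spectra were read 230–400 nm, DMSO blank subtracted (two experiments, duplicate). Summed absorbance differences at 252/292 nm vs pH were fitted by nonlinear regression.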

[8] = test system: airway resistance induced with methacholine; conditions: airway resistance induced with 25 mg/ml methacholine; cited from earlier work
[9] = test system: asthmatic mice (ovalbumin sensitized and challenged model); conditions: cited from earlier work
[10] = earlier work, no reference given; cited from earlier work
[11] = kinetics of ring opening and closing by UV absorbance at 246 nm; assay type: physicochemical; conditions: UV 246 nm, aqueous 0.1 N HCl
Procedure, shortened: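 Four replicate wells, each with 5 μL of 1 mM closed form plus 75 μL aqueous acid (0.1 N HCl; final 62.5 μM). A246 read every 30 s for 260 min, with a DMSO-containing buffer blank subtracted. Averaged absorbance-time curves (n = 4) were fitted by first-order kinetics to give k and half-life.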

[12] = pharmacokinetic study in mice: blood, lung and brain concentrations by LC-MS/MS; assay type: in vivo, Swiss Webster mice
Procedure, shortened: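 Six-week-old female Swiss Webster mice (SPF) received closed or open form by intragastric gavage at 25 mg/kg in various vehicles (n = 4). At 60 min, heparinised blood was drawn by cardiac puncture and non-perfused brain and lungs were harvested. Samples were extracted in methanol with internal standard. Both forms were quantified by LC-MS/MS (C18; methanol/water, 0.1% formic acid; positive mode).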

[13] = 28 day dosing of 100 mg/kg; cited from earlier work
[14] = acid titration of basic MIDD0301 solution with 1 N HCl; assay type: physicochemical; conditions: 50 μM in 0.1 N NaOH, water with 30 % DMSO; nonlinear regression
[15] = mice, 25 mg/kg oral, 60 min, Entry 1: 2.5 % PEG400, 98 % HPMC (2 % in water), pH 6.1
[16] = mice, 25 mg/kg oral, 60 min, Entry 2: 40 % propylene glycol, 60 % HPMC (2 % in water), pH 5.9
[17] = mice, 25 mg/kg oral, 60 min, Entry 4: 2.5 % PEG400, 98 % HPMC (2 % in PBS, pH 7.4)
[18] = mice, 25 mg/kg oral, 60 min, Entry 4: 2.5 % PEG400, 98 % HPMC (2 % in PBS, pH 7.4), listed as Closed MIDD0301, 25 mg/kg
[19] = mice, 25 mg/kg oral, 60 min, Entry 4: 2.5 % PEG400, 98 % HPMC (2 % in PBS, pH 7.4), listed as closed MIDD0301, 25 mg/kg
[20] = mice, 25 mg/kg oral, 60 min, Entry 5: pretreatment with omeprazole (30 mg/kg), 2.5 % PEG400, 98 % HPMC (2 % in PBS)

Compound: CC(C)c1cccc(C(C)C)c1O [propofol]
- effect on airway smooth muscle [1]: relaxed ASM

Compound: C[C@H]1N=C(c2ccccc2F)c2cc(Br)ccc2-n2cnc(C(=O)O)c21 [MIDD0301]
- closed MIDD0301 remaining by MS ([2]; 0.1 N HCl, after 24 h): 10%
- open MIDD0301 share by MS ([2]; pH 6, after 24 h): 17%
- open MIDD0301 share by MS ([2]; pH 7 and higher, 24 h): 2%
- calculated equilibrium pH (equal peak heights of closed and open form) ([2]; water, 24 h, MS 414 vs 432 m/z): 4.3
- pH range in which the equilibrium between open and closed form was observed ([2]; water, MS): 4–5
- aqueous solubility ([3]; neutral pH): > 3000 µg/mL
- aqueous solubility ([3]; pH 3.9): < 100 µg/mL
- CNS effects in sensorimotor studies [4]: no CNS effects
- pH range of highest concentration in 1-octanol [5]: 2–5
- kacid, conversion of closed to open MIDD0301 ([6]; 2.4 mM, pseudo first order): 0.050 min⁻¹
- half-life of ring opening [6]: 13.7 min
- pH of the spectrophotometric transition [7]: 4.34
- nebulized dose sufficient to overcome airway resistance [8]: 0.8 mg/kg
- IL-17A, IL-4 and TNFα in the lungs ([9]; asthmatic mice): reduction
- airway hyperresponsiveness to methacholine challenge ([9]; oral 100 mg/kg): reduced airway hyperresponsiveness
- eosinophil, CD4+ T cell and macrophage numbers in the lungs ([9]; oral 100 mg/kg): reduced
- oral dosage required to achieve pharmacological effects [10]: 50 mg/kg
- kacid, conversion of closed to open MIDD0301 ([11]; 62.5 μM): 0.142 min⁻¹
- half-life in 0.1 N HCl [11]: 4.8 min
- percentage of open MIDD0301 in comparison to closed MIDD0301 ([12]; all biological samples, all formulations): ≤ 4%
- Concentration of closed MIDD0301, Brain [12, 15]: 87 ± 27 nM
- Concentration of open MIDD0301, Blood [12, 15]: 9 ± 3 nM
- Concentration of open MIDD0301, Brain [12, 15]: 3 ± 1 nM
- Concentration of open MIDD0301, Lung [12, 15]: 5 ± 2 nM
- open MIDD0301, % of closed MIDD0301, Blood [12, 15]: 3%
- open MIDD0301, % of closed MIDD0301, Brain [12, 15]: 2%
- open MIDD0301, % of closed MIDD0301, Lung [12, 15]: 2%
- concentration of open MIDD0301 as % of closed MIDD0301, all samples ([12]; mice, 25 mg/kg oral, 60 min, Entry 1, blood, lung, brain): 2–3%
- Concentration of closed MIDD0301, Brain [12, 16]: 104 ± 42 nM
- Concentration of open MIDD0301, Blood [12, 16]: 6 ± 2 nM
- Concentration of open MIDD0301, Brain [12, 16]: 3 ± 1 nM
- Concentration of open MIDD0301, Lung [12, 16]: 9 ± 2 nM
- open MIDD0301, % of closed MIDD0301, Blood [12, 16]: 3%
- open MIDD0301, % of closed MIDD0301, Brain [12, 16]: 3%
- open MIDD0301, % of closed MIDD0301, Lung [12, 16]: 2%
- Concentration of closed MIDD0301, Brain [12, 17]: 130 ± 24 nM
- Concentration of open MIDD0301, Blood [12, 17]: 18 ± 14 nM
- Concentration of open MIDD0301, Brain [12, 17]: 4 ± 3 nM
- Concentration of open MIDD0301, Lung [12, 17]: 28 ± 19 nM
- open MIDD0301, % of closed MIDD0301, Blood [12, 17]: 4%
- open MIDD0301, % of closed MIDD0301, Brain [12, 17]: 3%
- open MIDD0301, % of closed MIDD0301, Lung [12, 17]: 2%
- Concentration of closed MIDD0301, Blood [12, 18]: 413 ± 116 nM
- Concentration of closed MIDD0301, Lung [12, 18]: 1745 ± 1121 nM
- Concentration of closed MIDD0301, Blood [12, 19]: 413 nM
- Concentration of closed MIDD0301, Lung [12, 19]: 2046 nM
- Concentration of closed MIDD0301, Blood [12, 20]: 516 ± 180 nM
- Concentration of closed MIDD0301, Brain [12, 20]: 159 ± 33 nM
- Concentration of closed MIDD0301, Lung [12, 20]: 2046 ± 1155 nM
- Concentration of open MIDD0301, Blood [12, 20]: 20 ± 8 nM
- Concentration of open MIDD0301, Brain [12, 20]: 4 ± 2 nM
- Concentration of open MIDD0301, Lung [12, 20]: 32 ± 21 nM
- open MIDD0301, % of closed MIDD0301, Blood [12, 20]: 4%
- open MIDD0301, % of closed MIDD0301, Brain [12, 20]: 3%
- open MIDD0301, % of closed MIDD0301, Lung [12, 20]: 2%
- MIDD0301 in non-perfused brain as % of lung concentration ([12]; mice, oral, under these specific conditions (Conclusions)): less than 10%
- humoral immune response to T-dependent antigen dinitrophenyl-keyhole limpet haemocyanin [13]: no change
- signs of toxicity [13]: no signs of toxicity
- pH of inflection, acid titration [14]: 4.69
